Screens: PubChem, The Scripps Research Institute Molecular Screening Center
TAAR1 agonist: human TAAR1 agonists, primary screen, Fluo-8 calcium fluorescence, CHO RD-HGA16 cells; Trace amine-associated receptor 1 (Homo sapiens), Q96RJ0; activation, % at 3 µM; vehicle wells 0%, saturating PEA agonist 100%; actives 0.99% (n = 360,000); AID 624467, 2012;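 active = activation above the mean activation of all test compounds in the run plus 3 SD, cut at about 38% in these data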
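Signal – calcium-sensitive Fluo-8 signal, excitation 470-495, emission 515-575 nm · System – RD-HGA16 (CHO) cells co-expressing Gα16 and hTAAR1 · Incubation – 17-24 h seeding, 75 min 37 °C dye, 30 min RT · Compound dosing – 3 µM single concentration · Repeats – no replicates (n 1)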
TAAR1 antag: human TAAR1 antagonists, primary screen, Fluo-8 calcium fluorescence, CHO RD-HGA16 cells. Trace amine-associated receptor 1 (Homo sapiens), Q96RJ0. antagonist. inhibition, % at 3 µM. actives 1.5% (n = 360,000). AID 624466, 2012;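 active = inhibition above a per-plate cutoff, the mean inhibition of test compounds on that plate plus 3 SD, cut at about 49% in these data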;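 note: 0% = DMSO plus EC80 beta-PEA response and 100% = DMSO alone without agonist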
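System: RD-HGA16 CHO cells with stable hTAAR1 and Gα16 | Probe or stimulus: EC80 β-phenethylamine stimulus | Dosing: 3 µM, single point | Times: Dye loading 75 min at 37 °C, then 30 min room temperature | Measured by: Fluo-8 calcium-sensitive fluorescence | Read-out basis: % inhibition of agonist calcium response | Replicates: n of 1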
CHRM1 PAM: human M1 muscarinic receptor positive allosteric modulators, primary screen, CHO-K1 cells, Fluo-8 calcium fluorescence, 1536-well. CHO-K1 hM1, ACh EC20; 0% = ACh EC20, 100% = maximal ACh. activation, % at 3 µM. actives 0.088% (n = 360,000); in the data active = activation above about 19%, passing the limit was not always enough
Target sequence (P11229 whole entry, looked up): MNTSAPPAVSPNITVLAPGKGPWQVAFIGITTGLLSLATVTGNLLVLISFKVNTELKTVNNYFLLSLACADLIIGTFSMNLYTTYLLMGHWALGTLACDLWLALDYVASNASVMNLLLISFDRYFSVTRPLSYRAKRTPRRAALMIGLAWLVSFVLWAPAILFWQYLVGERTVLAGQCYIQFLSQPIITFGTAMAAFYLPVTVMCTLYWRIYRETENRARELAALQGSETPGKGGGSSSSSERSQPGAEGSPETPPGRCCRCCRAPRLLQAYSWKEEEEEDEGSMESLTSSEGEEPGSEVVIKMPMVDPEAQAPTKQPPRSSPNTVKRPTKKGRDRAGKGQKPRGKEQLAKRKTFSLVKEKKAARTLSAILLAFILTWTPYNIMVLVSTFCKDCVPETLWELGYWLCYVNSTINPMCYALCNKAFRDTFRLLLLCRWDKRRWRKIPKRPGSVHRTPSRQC
CHRM1 agonist: human M1 muscarinic receptor agonists, primary screen, Fluo-8 calcium fluorescence, CHO-K1 cells, HTS; Muscarinic acetylcholine receptor M1 (Homo sapiens), P11229; actives 0.33% (n = 360,000); AID 588814, 2011; CHO-K1 hM1, agonist mode; 0% DMSO, 100% acetylcholine EC100; activation, % at 3 µM;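 active = activation above the run's mean compound activation plus 3 SD, cut at about 16% in these data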;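 note: peak over basal fluorescence ratio within a 140 s kinetic read after compound addition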
CHRM1 antagonist: human M1 muscarinic receptor antagonists, primary screen, CHO-K1 cells, Fluo-8 calcium fluorescence, 1536-well | actives 1.3% (n = 360,000) | inhibition, % at 3 µM | Muscarinic acetylcholine receptor M1 (Homo sapiens), P11229 | CHO-K1 hM1, ACh EC80 antagonist | AID 588852, 2011;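 active = percent inhibition above its own plate's cutoff, namely the mean of that plate's compound wells plus 3 SD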;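 note: peak over basal fluorescence ratio during 140 s after agonist addition; 0% = ACh EC80 plus DMSO and 100% = DMSO alone without agonist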
An asterisk follows results filed as active; . = no result shown. Most compounds without a hit are left out; they make up all but 3.4% or so of the library.

SMILES	TAAR1 agonist	TAAR1 antag	CHRM1 PAM	CHRM1 agonist	CHRM1 antagonist
Cc1cccc(C)c1NC(=O)C(=O)NCCc1c[nH]c2ccccc12	45.6*	5.2	7.0	17.3*	-31.6
CCCC(=O)NC1=C(Cl)C(=O)c2ccccc2C1=O	54.0*	51.7*	-1.9	13.5	31.1
CS(=O)(=O)N1CCN(C(=O)C2c3ccccc3Oc3ccccc32)CC1	.	.	-21.6	-8.7	46.9*
Cc1[nH]c2ccccc2c1C(=O)C(=O)NCCc1c[nH]c2ccccc12	45.3*	75.1*	-9.1	5.0	18.5
CCN=C1NC(CCc2ccccc2)C(C(=O)OC)=C(C)N1Cc1ccc(C(F)(F)F)cc1 (stereo unspecified)	7.8	-3.2	.	.	.
CC(=O)N1C[C@H]2CON(C)[C@H]2C[C@H]1c1ccccc1-c1ccccc1	1.3	-19.5	.	.	.
CCc1nc2ccc(C(=O)NCCN3CCNC3=O)cn2c1N(C)CCC(C)C	0.5	0.7	4.6	-7.0	-16.7
C[C@@H]1CCCCO[C@H](CN(C)C(=O)Nc2ccc3c(c2)OCO3)[C@@H](C)CN([C@H](C)CO)C(=O)c2cc(NS(=O)(=O)c3ccc(F)cc3)ccc2O1	2.6	-15.3	11.0	-7.8	-16.0
Cc1ccc(S(=O)(=O)N2C[C@H]3N(C(=O)OC(C)C)N(C(=O)OC(C)C)C[C@H](OC(=O)NCc4ccco4)[C@@]3(O)C2)cc1	5.9	-1.5	5.5	-2.6	-16.3
COc1ccc(NC(=O)N(C)C[C@@H]2OCc3cnnn3CCCC(=O)N([C@@H](C)CO)C[C@@H]2C)cc1	0.7	-14.1	.	.	.
C=CCN(c1ccccc1)S(=O)(=O)c1cccc(C(=O)NCC(c2cccs2)N2CCOCC2)c1 (stereo unspecified)	-0.1	-13.0	-5.5	-6.4	11.4
O=C(c1cccs1)N1CCN(C23CC4CC(CC(C4)C2)C3)CC1	2.4	1.6	-23.1	-5.9	72.0*
O=S(=O)(c1ccccc1)N1CCN(Cc2c(O)ccc3ccccc23)CC1	6.7	51.4*	-12.1	-3.3	20.6
CC(=O)N1CCN(c2ccccc2NC(=O)c2cc3ccccc3o2)CC1	10.0	52.3*	9.2	0.6	1.5
CCOC(=O)CC1(C)Oc2ccccc2N1S(=O)(=O)c1ccc(C)cc1 (stereo unspecified)	-0.2	-4.2	.	.	.
COc1ccc(OC)c(N(CC(=O)NCCSCc2ccco2)S(=O)(=O)c2ccc(OC)c(OC)c2)c1	13.4	79.3*	-5.7	-1.7	22.1
CC(C)Cc1ccc(CN2CCCC(NC(=O)c3ccnn3C)C2)cc1 (stereo unspecified)	1.2	-35.9	-9.6	0.0	-4.8
CCOC(=O)c1cnc2c3c(noc13)CCC2	1.4	-13.2	.	.	.
Cc1cc[n+](CC(=O)c2cc3ccccc3oc2=O)cc1	1.8	-17.6	-22.9	-8.4	59.4*
COc1cc(CNCc2ccccn2)ccc1OCc1ccc(Cl)cc1Cl	45.0*	16.2	-5.9	-4.7	22.1
CC1CCC(C(C)C)C(OC(=O)C[n+]2cc(-c3ccc(Cl)cc3)n3c2CCCCC3)C1 (stereo unspecified)	1.1	-12.8	-35.0	-14.4	74.6*
COc1ccc(NC(=O)C(c2ccncc2)n2c(=O)c(-c3ccccc3)nc3ccccc32)cc1 (stereo unspecified)	-0.3	-10.1	.	.	.
O=C(C[C@@H]1C/C=C\C[C@@H](Cc2ccc(F)cc2)C(=O)OC[C@@H]2CCCN2C1=O)N[C@H](CO)Cc1ccccc1	7.9	1.4	9.4	-8.4	3.0
COC(=O)c1ccc(C(=O)NC2CCSc3ccccc32)cc1 (stereo unspecified)	-0.5	-4.2	7.3	-6.3	-11.4
COCCNC(=O)c1cccc(OC2CCN(Cc3ccc(C(=O)OC)cc3)CC2)c1	0.5	-23.7	-17.2	19.2*	70.5*
SMILES	TAAR1 agonist	TAAR1 antag	CHRM1 PAM	CHRM1 agonist	CHRM1 antagonist
OC(CNCCc1ccccc1)COc1ccc(OCC(O)CNCCc2ccccc2)cc1 (stereo unspecified)	13.3	0.2	-3.5	-7.9	6.8
NC(c1csc(NC(=O)Nc2ccc(OC(F)(F)F)cc2)n1)C1CCCCC1 (stereo unspecified)	47.4*	8.1	5.1	3.1	5.0
COC(=O)C1=C(C)N(Cc2ccccc2C(F)(F)F)C(=NCc2cccc(C(F)(F)F)c2)NC1c1ccc(C(F)(F)F)cc1 (stereo unspecified)	4.7	-34.6	.	.	.
Cc1ccc(-c2c(C(=O)N/N=C/c3ccc(C)o3)nnn2-c2nonc2N)cc1	42.8*	5.2	0.5	-3.3	-1.2
N#CC1=C(N)NC(SCC(=O)c2ccc(Br)cc2)=C(C#N)C12CCCCC2	16.2	66.1*	-6.9	1.7	19.0
CCc1nc2ccc(C(=O)NCC3CCCCC3)cn2c1N(C)Cc1ccc(OC)cc1	1.1	21.7	-21.6	-7.9	22.0
CC(=O)c1cccc(NC(=O)c2ccc3c(c2)CCN3S(=O)(=O)c2ccccc2)c1	1.2	1.7	-1.3	-2.2	-1.6
COc1ccc(/C=C/C(=O)NCCCN2CCCC2)cc1	0.3	-26.8	-15.5	-8.2	41.1*
C=CCn1c(CCCNC(=O)C(C)(C)C)nc2ccccc21	1.9	-7.6	-0.3	-3.7	-3.0
CCN(CC(=O)NCc1cccs1)C(=O)/C=C/c1ccc(OC)c(OC)c1	0.9	-0.9	-1.6	-2.0	1.5
CCN(CC)c1ccc(/C=C(/C#N)c2nc3ccc(C)cc3[nH]2)c(OC(C)C)c1	41.2*	72.6*	-25.2	30.5*	52.3*
O=C(/C=C\c1ccco1)Nc1nc(-c2ccc3ccccc3c2)cs1	8.7	49.3*	-15.0	-8.7	15.7
O=C(C[C@@H]1C[C@@H]2c3cc(NC(=O)c4ccc5c(c4)OCO5)ccc3O[C@@H]2[C@@H](CO)O1)NCc1cccnc1	0.1	-9.7	.	.	.
CCC(C)NC(=O)c1ccc(N2CC3CC(C2)c2cccc(=O)n2C3)c(NC(=O)c2c(F)cccc2F)c1 (stereo unspecified)	0.1	-8.2	-3.8	22.4*	-3.6
COc1ccc(C(=O)C2CCCN(Cc3ccc4c(c3)OCCO4)C2)cc1F (stereo unspecified)	2.5	-19.6	-19.6	-5.8	11.6
C#CCNC(=O)C[C@H]1C[C@@]2(C(=O)OC)C(=C[C@H](C3CCCC3)O[C@@H]2C)N(CCCCCCCC)C1=O	-2.0	-23.6	.	.	.
COc1ccc(Cl)cc1CC1(C)C(=O)Nc2ccc(S(=O)(=O)NC3CCCCC3)cc21 (stereo unspecified)	3.5	12.9	-1.2	-6.0	-5.4
CC(C)CNS(=O)(=O)c1ccc(CCC(=O)Nc2cc(Cl)ccc2Oc2ccccc2)cc1	6.7	63.3*	-17.3	-3.0	11.7
